Experimental findings from PubChem BioAssay are described below.

Active and inactive are the calls of the source.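 The calls were made as follows, unless noted: active = a full or partial loss of lipid-probe fluorescence in the fish gall bladder, intestine or both, judged by eye; inactive = no fluorescence loss, or compound toxic to the fish.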

The nature of test [1]: inhibitors of TNFa-induced NFkB p65 translocation, primary screen, imaging, HUVEC, MLSMR starter and 10KST1 sets (AID 438;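 active = inhibition above 20% together with a positive visual image hit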;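 also: compound added about 3h40 before a 20 min TNFalpha stimulation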;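 as to inhibition: signal is the nuclear over cytoplasmic p65 intensity ratio per well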). The conditions noted are these: HUVEC TNFa-induced p65 nuclear translocation; cell count: measured here: nuclei count (cytotoxicity indicator), at 2.08 µM; inhibition: at 2 µM, stronger effect = higher value, 0% TNFa-plus-vehicle, 100% no-TNFa wells.
Test [2] is described as follows: inhibitors of mutant huntingtin aggregation, primary screen, imaging, exon1htt(103Q)mCFP cells, high-content imaging (AID 483;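 active = visual image review flags a hit and inhibition of aggregation exceeds 20%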;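 also: compound exposure lasted 3 days before fixation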;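 as to nuclei count: percent of the per-plate median nuclei count of sample wells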). To be noted: exon1htt(103Q)mCFP cell line, aggregate imaging, at 2 µM; inhibition of aggregation: stronger effect = higher value; nuclei count: measured here: cell count, toxicity.
Test [3] can be described thus: inhibitors of E-selectin induction by TNFa, primary screen, imaging, HUVEC, immunofluorescence, MLSMR starter and 10KST1 sets (AID 487;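 active = visually confirmed hit in the image check and inhibition above 20%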;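 as to inhibition: signal is fraction of cell area covered by stained E-selectin grains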;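 as to nuclei count: 100% = median nuclei count of all wells on the same plate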). The conditions noted are these: HUVEC TNFalpha-induced E-selectin immunofluorescence imaging, at 2 µM; inhibition: stronger effect = higher value; nuclei count: measured here: cell number, toxicity.
The target of test [4] is Voltage-gated potassium channel subunit beta-2 (Rattus norvegicus) (UniProt P62483). The experiment in a line: KvBeta enzyme negative modulators, primary screen, biochemical, NADPH fluorescence (AID 622;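 active = fluorescence slope higher than the sample average by over 3 SD, cut at about -0.22 in these data, passing the limit was not always enough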;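 also: slope of raw intensity against log time taken from 70 to 1610 s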). The conditions noted are these: recombinant KvBeta, 4-cyanobenzaldehyde reduction, at 10 µM, stronger effect = higher value.
For test [5] the target is unchanged. Briefly: KvBeta positive modulators, primary screen, biochemical, NADPH fluorescence (AID 623;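 active = NADPH fluorescence slope more negative than the mean of all samples by about 3 SD, 99.7% confidence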;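 also: fluorescence intensity change per second fitted from 20 to 320 s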). The conditions noted are these: Recombinant KvBeta, NADPH fluorescence decrease slope, 10 min; at 10 µM; stronger effect = lower value.
The target in test [6] is Alpha-2C adrenergic receptor (Homo sapiens) (UniProt P18825). Briefly: modulators of alpha2C/GIRK thallium flux, primary screen, cell-based, HEK293 alpha2C/GIRK1/2 (AID 624;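 active = fluorescence slope after compound addition differing from the mean of all screened samples at 99.7% confidence, in either direction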;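 also: slope of fluorescence ratio to pre-addition baseline per second over 15 to 24 s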). The conditions noted are these: thallium flux BTC fluorescence, at 10 µM, actives lie on both sides.
Test [7] in a line: inhibitors of larval lipid processing in zebrafish, primary screen, whole organism, PED6 fluorescence, gall bladder and intestine (AID 686).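 Also: larvae 5 to 7 days old with five fish per well; signal comes from phospholipase A2 cleavage of quenched PED6 carried via bile; overnight exposure to compound and PED6 before scoring.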 To be noted: Zebrafish larvae PED6 lipid processing, fluorescence scoring; screened at 20 µM (by protocol). In outline: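 System: live zebrafish larvae aged 5-7 days, whole organism; measure: graded gall bladder and intestinal fluorescence inhibition per well; incubation: overnight exposure; reagent: ingested quenched lipid PED6 at 100 nM; signal: By-eye fluorescence microscopy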

Test [8] can be described thus: inhibitors of Sendai virus-induced IRF3 signaling, primary screen, TLR/RLR signaling modifier project, cell-based, Sendai virus stimulus, luciferase, 10K MLSCN set (AID 602276;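 active = inhibition at or above 50% at 10 µM; inactive = inhibition below 50%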;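 also: firefly luciferase from ISG56 promoter only with Renilla not read in this screen; 0% = Sendai virus plus DMSO and 100% = medium plus DMSO without virus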). To be noted: HEK293 RL24 IRF3 luciferase reporter, at 10 µM, stronger effect = higher value. (A reporter such as luciferase makes a cellular process visible.)
The nature of test [9]: inhibitors of poly I:C-induced TLR3 signaling, primary screen, cell-based, poly I:C stimulus, luciferase, 10K MLSCN set (AID 602277;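 active = inhibition of the reporter signal at or above 50%; inactive = inhibition below 50%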). To be noted: HEK293-TLR3 RL24 IRF3 luciferase reporter, at 10 µM, stronger effect = higher value.

Sequence of Alpha-2C adrenergic receptor (Homo sapiens) (P18825 whole entry, looked up): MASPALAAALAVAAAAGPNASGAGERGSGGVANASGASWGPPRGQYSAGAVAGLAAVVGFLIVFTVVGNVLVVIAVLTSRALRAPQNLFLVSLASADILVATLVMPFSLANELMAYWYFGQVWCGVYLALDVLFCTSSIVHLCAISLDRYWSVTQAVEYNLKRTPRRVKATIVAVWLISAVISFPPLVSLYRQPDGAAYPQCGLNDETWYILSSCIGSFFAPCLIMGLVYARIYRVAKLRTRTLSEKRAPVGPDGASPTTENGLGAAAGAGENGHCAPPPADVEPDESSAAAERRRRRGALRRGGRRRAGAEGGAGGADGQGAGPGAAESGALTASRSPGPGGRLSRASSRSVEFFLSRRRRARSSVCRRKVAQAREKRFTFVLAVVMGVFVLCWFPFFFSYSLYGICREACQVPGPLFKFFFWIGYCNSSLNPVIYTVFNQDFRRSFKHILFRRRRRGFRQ
Sequence of Voltage-gated potassium channel subunit beta-2 (Rattus norvegicus) (P62483 whole entry, looked up): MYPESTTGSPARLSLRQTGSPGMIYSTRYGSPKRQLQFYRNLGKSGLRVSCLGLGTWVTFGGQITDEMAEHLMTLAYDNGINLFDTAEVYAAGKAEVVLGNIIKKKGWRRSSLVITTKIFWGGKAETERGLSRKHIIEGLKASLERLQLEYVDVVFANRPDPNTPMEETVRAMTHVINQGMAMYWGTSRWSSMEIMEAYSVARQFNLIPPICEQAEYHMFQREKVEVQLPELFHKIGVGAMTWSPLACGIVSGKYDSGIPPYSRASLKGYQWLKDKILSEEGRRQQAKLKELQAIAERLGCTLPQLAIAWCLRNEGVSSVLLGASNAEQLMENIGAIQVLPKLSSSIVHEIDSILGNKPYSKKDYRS

For the molecule `O=C(CSc1n[nH]c(=O)[nH]c1=O)c1ccccc1`, the cell count in [1] amounted to 486. Further, the inhibition (in general, the relative decrease from the control value, in per cent) in [1] is -5.6% (inactive); in [3], -33.2% (inactive); in test [8] it was 1.37% (inactive); in test [9] it was 0.379% (inactive). In test [2], the inhibition of aggregation is 6.7% (inactive). Further, the nuclei count in test [2] stood at 82%; in [3], 99.8%. The fluorescence slope in [4] was -0.34 (inactive). For the same molecule, the NADPH fluorescence slope in test [5] was -4e-05 (inactive). Further, the slope in test [6] is 0.00685 (inactive). Besides, the molecule was called inactive in [7].

As to `Cc1ccc(-c2nn(-c3ccccc3)cc2/C=C(\C#N)c2cccc(C#N)c2)o1`, in test [1], the cell count worked out at 264. For the same molecule, the inhibition in test [1] is -9.3% (inactive); in test [3], 3.9% (inactive); in test [8], 13.8% (inactive); in test [9], 5.01% (inactive). Besides, the inhibition of aggregation in test [2] was -10% (inactive). Moreover, the nuclei count in [2] stood at 97.5%; in test [3], 84.1%. Besides, in [4], the fluorescence slope is -0.273 (inactive). In addition, in test [5], the NADPH fluorescence slope is -2.6e-05 (inactive). The slope in test [6] was 0.0087 (active). The outcome in test [7] was inactive.

As for `Cc1cc(NC(=O)C(C)(C)C)no1`, the cell count in test [1] amounted to 507. The inhibition in [1] is -8.7% (inactive); in [3], -50.6% (inactive); in test [8], 16.1% (inactive); in test [9], 20.8% (inactive). Further, in test [2], the inhibition of aggregation is -18% (inactive). The values for the nuclei count in test [2] and in test [3] were 118% and 124%, respectively. In addition, the fluorescence slope in [4] was -0.29 (inactive). In addition, the NADPH fluorescence slope in [5] is -1.1e-05 (inactive). Besides, the slope in test [6] was 0.005 (inactive). The molecule was classed as inactive in test [7].

In the case of `CCOC(=O)c1oc2cc(OCC(N)=O)ccc2c(=O)c1-c1ccc(OC)c(OC)c1`, in test [1], the cell count stood at 411. The inhibition in test [1] was 8.1% (inactive); in [3] it was -114% (inactive); in test [8], 19.4% (inactive); in test [9], 22.5% (inactive). In addition, in [2], the inhibition of aggregation was -10.4% (inactive). Moreover, the values for the nuclei count in test [2] and in [3] were 106% and 102%, respectively. In addition, the fluorescence slope in test [4] is -0.445 (inactive). The NADPH fluorescence slope in test [5] is -0.000137 (inactive). In addition, the slope in test [6] was 0.0045 (inactive). In addition, the call in [7] was inactive.

Turning to `Cc1c(Cl)cccc1NC(=O)CCN1CCCCCC1`, the cell count in test [1] was found to be 221. The inhibition in [1] is 14.6% (inactive); in [3], -108% (inactive); in [8], 13.4% (inactive); in test [9], 20.3% (inactive). For the same molecule, the inhibition of aggregation in test [2] was -8.7% (inactive). Further, the values for the nuclei count in test [2] and in test [3] were 90.4% and 143%, respectively. Besides, the fluorescence slope in test [4] was -0.414 (inactive). Besides, the NADPH fluorescence slope in [5] was -3.3e-05 (inactive). Moreover, the slope in [6] is 0.00752 (inactive). Besides, the call in [7] was inactive.

Turning to `O=S(=O)(c1cccc2c(S(=O)(=O)N3CCCC3)cccc12)N1CCCC1`, the cell count in test [1] was determined as 250. The inhibition in test [1] was -13.4% (inactive); in test [3], -17.4% (inactive); in [8] it was 18.2% (inactive); in test [9], 21.9% (inactive). Also, the inhibition of aggregation in test [2] is -7.2% (inactive). The values for the nuclei count in test [2] and in [3] were 118% and 88.6%, respectively. For the same molecule, the fluorescence slope in test [4] is -0.355 (inactive). Besides, the NADPH fluorescence slope in test [5] is 6.6e-06 (inactive). Also, the slope in [6] is 0.00452 (inactive). Also, the molecule was called inactive in test [7].

For `O=C(Cc1nc2ccccc2s1)c1ccc(O)cc1O`, in test [1], the cell count worked out at 322. Besides, the inhibition is 1.1% (inactive) in test [1], -98.2% (inactive) in test [3], -33.1% (inactive) in test [8] and -88.7% (inactive) in test [9]. Further, the inhibition of aggregation in [2] was -15.5% (inactive). Moreover, the nuclei count in test [2] is 88.3%; in [3], 124%. Besides, in test [4], the fluorescence slope is -0.391 (inactive). Moreover, the NADPH fluorescence slope in test [5] is -0.000109 (inactive). Further, the slope in [6] was 0.00457 (inactive). Further, the outcome in test [7] was inactive.

As to `COc1ccc(C(NC(C)=O)c2ccc3cccnc3c2O)c(OC)c1` (stereo unspecified), the cell count in test [1] amounted to 444. For the same molecule, the inhibition in [1] was 2.1% (inactive); in [3] it was 23.6% (inactive); in test [8], -12.8% (inactive); in test [9] it was 61.9% (active). In test [2], the inhibition of aggregation is -3% (inactive). For the same molecule, the nuclei count in test [2] is 90.6%; in [3] it was 111%. Also, the fluorescence slope in [4] was -0.37 (inactive). Moreover, the NADPH fluorescence slope in test [5] is -5.8e-05 (inactive). Besides, the slope in [6] was 0.00602 (inactive). Also, the outcome in test [7] was inactive.

Take `CSc1c(CC(=O)NCCO)n(C)c2ccccc12`: the cell count in test [1] was found to be 575. For the same molecule, the inhibition is -14% (inactive) in test [1], -3.5% (inactive) in test [3], 1.14% (inactive) in [8] and 5.52% (inactive) in test [9]. Further, the inhibition of aggregation in test [2] was 8.4% (inactive). Also, the nuclei count in test [2] stood at 88%; in test [3] it was 105%. The fluorescence slope in test [4] is -0.338 (inactive). In [5], the NADPH fluorescence slope is 1.3e-05 (inactive). Further, the slope in test [6] is 0.005 (inactive). In test [7], the molecule was called inactive.

With `CCCn1c(SCC(=O)NC(=O)NCc2ccco2)n[nH]c1=O`, in [1], the cell count was determined as 424. In addition, the inhibition is 3.7% (inactive) in test [1], -178% (inactive) in [3], 2.79% (inactive) in test [8] and 15.3% (inactive) in test [9]. Besides, in [2], the inhibition of aggregation is -7.6% (inactive). In addition, the nuclei count stood at 73.3% in [2] and 117% in test [3]. The fluorescence slope in test [4] is -0.39 (inactive). The NADPH fluorescence slope in [5] was -3.4e-05 (inactive). Besides, in test [6], the slope is 0.00519 (inactive). The outcome in test [7] was inactive.

Regarding `CN(CC(=O)Nc1cccnc1)S(=O)(=O)c1cc(Cl)ccc1Cl`, in test [1], the cell count was 448. The inhibition is 12.5% (inactive) in [1], -44.8% (inactive) in test [3], -8.87% (inactive) in [8] and -13.1% (inactive) in [9]. Further, in test [2], the inhibition of aggregation was -7.7% (inactive). In addition, the nuclei count turned out to be 101% in test [2] and 98.2% in [3]. The fluorescence slope in test [4] was -0.468 (inactive). In addition, the NADPH fluorescence slope in [5] was -1.6e-06 (inactive). In test [6], the slope is 0.00566 (inactive). Besides, in test [7], the molecule was called inactive.

Regarding `Cc1cc(C)nc(SCc2nnc(SCC(=O)Nc3ncc(C)s3)n2Cc2ccco2)n1`, the cell count in test [1] worked out at 422. Also, the inhibition in test [1] was 3% (inactive); in test [3], -23.5% (inactive); in [8], 8.75% (inactive); in test [9] it was 11.7% (inactive). Moreover, the inhibition of aggregation in test [2] was 7.1% (inactive). In addition, the nuclei count in test [2] came out at 98.6%; in [3], 103%. In addition, in [4], the fluorescence slope was -0.353 (inactive). The NADPH fluorescence slope in test [5] is -6.9e-05 (inactive). Besides, in test [6], the slope is 0.00544 (inactive). In addition, in test [7], the molecule was classed as inactive.

Consider `O=C1CCC(C(=O)N(Cc2ccco2)C2(C(=O)NC3CCCC3)CCCCC2)N1` (stereo unspecified), for which, in test [1], the cell count came to 428. The inhibition in test [1] was -6.8% (inactive); in [3], -39.9% (inactive); in [8], 5.55% (inactive); in [9], 13.4% (inactive). For the same molecule, in test [2], the inhibition of aggregation is -16.4% (inactive). Besides, the nuclei count in test [2] came to 116%; in test [3], 139%. The fluorescence slope in test [4] is -0.428 (inactive). Besides, in test [5], the NADPH fluorescence slope is 4.8e-06 (inactive). For the same molecule, the slope in [6] was 0.00488 (inactive). Besides, the outcome in test [7] was inactive.
